Data from article PMC5509056 (FEBS letters, 2017).

Legend:
[1] = test system: rat hippocampus membranes; assay: Agonist-stimulated [^35S]GTPγS binding in rat hippocampus membranes; type: biochemical, rat (Wistar)
[2] = test system: supraoptic nucleus (SON) neurons; μ receptor; assay: Whole cell patch clamp, evoked outward / holding current in SON neurons; type: cell-based, rat (Sprague Dawley); settings: for holding current response in SON: 1 μM, six cells in the SON
[3] = test system: rostral supraoptic nucleus (SON) cells; assay: Spontaneous firing rate; type: cell-based, rat (Sprague Dawley); settings: 1 μM, six cells in the SON
Summary of the method: (§1)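 Coronal hypothalamic slices (250 μm) came from halothane-anaesthetised 20–24-day-old rats, cut in ice-cold sucrose ACSF and warmed to 35°C over 30 min. Slices were held submerged in 32°C ACSF (MgCl2 1.2, CaCl2 2.4 mM) gassed with 95% O2/5% CO2. Neurons were visualised by IR-DIC and patched with 5–8 MΩ pipettes (K-gluconate internal, pH 7.2) for whole-cell current and/or voltage clamp.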

[4] = test system: suprachiasmatic nucleus (SCN) cells; assay: Spontaneous firing rate; type: cell-based, rat (Sprague Dawley); settings: 1 μM, six cells in the SCN
Summary of the method: as §1

[5] = test system: suprachiasmatic nucleus (SCN) cells; assay: Whole cell patch clamp, holding current in SCN neurons; type: cell-based, rat (Sprague Dawley); settings: 1 μM, six cells in the SCN
mu-opioid receptor (MOR) = settings: endomorphins EM1 and EM2; ref [5], [6], [7]; cited from earlier work

Row | Molecule | SFR response in SON [3] | SFR response in SCN [4] | holding current response in SON [2] | holding current response in SCN [5] | binding affinity and selectivity to MOR (in words) (mu-opioid receptor (MOR)) | further results
1 | C=CCN1CC[C@]23c4c5ccc(O)c4O[C@H]2C(=O)CC[C@@]3(O)[C@H]1C5 [naloxone, reference compound] |  |  |  |  |  | inhibition of agonist effect of Mx-1 in promoting incorporation of γ-GTP ([1]; naloxone saturating concentrations (10 μM) with Mx-1): inhibited the agonist effect of Mx-1
2 | CTOP [reference compound] |  |  |  |  |  | Mx-1 evoked current amplitude in presence of CTOP ([2]; CTOP 100 nM added to bath with 100 nM Mx-1, six SON neurons): 3.8 ± 2.0 pA
3 | NH2-PPPRSPYSGKGLGPGNLLHSALLPIHCICLC-COO^- [Mx-3] | no measurable difference | no measurable difference | no measurable difference | no measurable difference |  | agonist-stimulated activity of Mx-3 compared with Mx-1 ([1]; [^35S]GTPγS, rat hippocampus membranes, comparison with Mx-1, discussion): greater than that displayed by Mx-1; [^35S]GTPγS binding at high concentrations (decrease) ([1]; high concentrations, for Mx-1: 1.2, 2.4 and 4.8 μM): not observed
4 | NH2-TSRTDGTQS-COO^- [Mx-2] | no measurable difference | no measurable difference | no measurable difference | no measurable difference |  | 
5 | Tyr-Pro-Phe-Phe-NH2 [EM2] |  |  |  |  | high binding affinity and selectivity to the mu-opioid receptor | 
6 | Tyr-Pro-Trp-Phe-NH2 [EM1] |  |  |  |  | high binding affinity and selectivity to the mu-opioid receptor | 
